Results reported in ChEMBL document CHEMBL4190193, “Stachybotrysins A-G, Phenylspirodrimane Derivatives from the Fungus Stachybotrys chartarum” (J Nat Prod, 2017).
pIC50: −log10 of the molar value.

What was measured:
NCI-H460 = experiment: Cytotoxicity against human NCI-H460 cells assessed as reduction in cell viability after 96 hrs by MTT assay; format: cell-based; conditions: NCI-H460, 96 h
In short: (§1)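 MTT assay. Cells were grown in RPMI 1640 with 10% FBS, penicillin and streptomycin at 37 °C under 5% CO2, then seeded at 1200 cells/well. Compounds were added after 24 h at 10−4 to 10−8 M (five concentrations, final DMSO 0.1% v/v) and incubated 96 h. Absorbance was read at 570 nm. Paclitaxel was the positive control, with triplicates per concentration; IC50 was calculated from these.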

[1] = tested on: Human immunodeficiency virus 1; experiment: Antiviral activity against VSV-G pseudotyped HIV1 infected in human SupT1 cells after 48 hrs by firefly luciferase reporter gene assay; format: functional, organism-based; conditions: Human immunodeficiency virus 1, SUP-T1, 48 h
In short: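 293T cells (2 × 105) cotransfected with 0.6 μg pNL-Luc-E−-Vpu− and 0.4 μg pHIT/G. Supernatant harvested at 48 h, 0.45 μm filtered, capsid p24 quantified by antigen-capture ELISA. SupT1 cells infected at MOI 1, 37 °C, 48 h, with compound at several concentrations, each in triplicate. Efavirenz as control. Inhibition measured by firefly luciferase; IC50 calculated from it.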

HepG2 = experiment: Cytotoxicity against human HepG2 cells assessed as reduction in cell viability after 96 hrs by MTT assay; format: cell-based; conditions: HepG2, 96 h; in short: as §1
BGC-823 = experiment: Cytotoxicity against human BGC823 cells assessed as reduction in cell viability after 96 hrs by MTT assay; format: cell-based; conditions: BGC-823, 96 h; in short: as §1
Influenza A virus = experiment: Antiviral activity against VSV-G pseudotyped Influenza A virus infected in human SupT1 cells after 48 hrs by firefly luciferase reporter gene assay; format: functional, organism-based; conditions: SUP-T1, 48 h

Structure (SMILES)	pIC50 (NCI-H460)	pIC50 [1]	pIC50 (HepG2)	pIC50 (BGC-823)	pIC50 (Influenza A virus)
Cc1cc(O)c2c(c1C=O)O[C@]1(C2)[C@H](C)CC[C@H]2C(C)(C)[C@H](O)CC[C@@]21C	4.80	4.69 to 4.81	4.74	4.66	
CC(=O)/C=C/c1c(CO)cc(O)c2c1O[C@]1(C2)[C@H](C)CC[C@H]2C(C)(C)[C@H](O)CC[C@@]21C					4.63 to 4.91
C=C1CC[C@H]2C(C)(C)[C@H](O)CC[C@]2(C)[C@@]12Cc1c(O)cc(COC(C)=O)c(C=O)c1O2		4.69 to 4.81			
CC(=O)C[C@@H]1OCc2cc(O)c3c(c21)O[C@]1(C3)[C@H](C)CC[C@H]2C(C)(C)[C@H](O)CC[C@@]21C		4.69 to 4.81	4.61		4.63 to 4.91
CC(=O)O[C@@H]1CC[C@@]2(C)[C@@H](CC[C@@H](C)[C@]23Cc2c(O)cc(CO)c(C=O)c2O3)C1(C)C		4.69 to 4.81			
CC(=O)O[C@@H]1CC[C@@]2(C)[C@@H](CC[C@@H](C)[C@]23Cc2c(O)cc4c(c2O3)COC4=O)C1(C)C					4.63 to 4.91
CC(=O)C[C@H]1OCc2cc(O)c3c(c21)O[C@]1(C3)[C@H](C)CC[C@H]2C(C)(C)[C@H](O)CC[C@@]21C					4.63 to 4.91
CC(=O)O[C@@H]1CC[C@@]2(C)[C@@H](CC[C@@H](C)[C@]23Cc2c(O)cc(C)c(C=O)c2O3)C1(C)C		4.69 to 4.81	4.61		4.63 to 4.91
CC(=O)O[C@H]1C(=O)[C@@]2(C)[C@H]([C@H](OC(=O)c3ccccc3)[C@]3(O)C[C@H](OC(=O)[C@H](O)[C@@H](NC(=O)c4ccccc4)c4ccccc4)C(C)=C1C3(C)C)[C@]1(OC(C)=O)CO[C@@H]1C[C@@H]2O [PACLITAXEL]	9.00		8.20	9.10	
NC(=O)c1ncn([C@@H]2O[C@H](CO)[C@@H](O)[C@H]2O)n1 [RIBAVIRIN]					8.70
